The list is not random: actives were taken first. Their share in the collection is about 0.9%.
RGS16-Gao = RGS16-Galphao interaction regulator (human); O15492+P09471; bead-based flow cytometry RGS16-Galphao binding, fluorescence; actives lie on both sides; binding response (% of control), % at 10 µM; 0.38% of 220,000 active; AID 1441;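 note: Galphao activated by GDP with aluminum fluoride before binding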
RGS4-Gao reg = modulates binding of RGS4 to human Galphao | P09471 | Multiplexed bead flow cytometry; actives lie on both sides | binding response (% of control), % at 10 µM | 0.33% of 220,000 active | AID 1415; in the data active = binding response below about 49% or above about 150%; inactive = in between;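 note: fluorescent Galphao activated with aluminum fluoride binding bead-coupled RGS4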
Target sequence (P09471 whole entry, looked up): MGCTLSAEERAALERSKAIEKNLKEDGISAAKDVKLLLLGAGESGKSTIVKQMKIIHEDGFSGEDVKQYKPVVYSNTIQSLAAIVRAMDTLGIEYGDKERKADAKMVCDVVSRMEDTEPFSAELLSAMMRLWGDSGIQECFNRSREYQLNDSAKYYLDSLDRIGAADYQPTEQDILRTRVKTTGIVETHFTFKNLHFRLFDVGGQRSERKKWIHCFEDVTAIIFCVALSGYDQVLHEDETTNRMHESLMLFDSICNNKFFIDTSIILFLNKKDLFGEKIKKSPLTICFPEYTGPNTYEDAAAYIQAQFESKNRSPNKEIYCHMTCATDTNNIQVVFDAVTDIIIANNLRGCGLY
RGS8-Gao reg = human RGS8-Galphao interaction regulation; response (percent of control binding), % at 10 µM; 0.34% of 220,000 active; multiplexed bead flow cytometry, RGS8-Galphao binding; actives lie on both sides; P09471; in the data active = response below about 60% or above about 140%; inactive = in between;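 note: Galphao activated as the GDP aluminium fluoride complex binding bead-coupled RGS8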
RGS7-Gao = regulators of human RGS7-Galphao interaction | Multiplexed bead flow cytometry, RGS7-Galphao binding; actives lie on both sides | 0.35% of 220,000 active | binding response (% of control), % at 10 µM | P09471; in the data active = binding response below about 49% or above about 150%;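 note: fluorescent Galphao held in activated GDP-AlF4 state binding bead-coupled RGS7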
ABCG2 block = blocks JC-1 efflux by human ABCG2 transporter. Q9UNQ0. IgMXP3 cells, flow cytometry. inhibition, % at 6.6 µM. 0.1% of 190,000 active;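 active = inhibition above 80%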;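 note: 0% = DMSO and 100% = nicardipine control wells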
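Read-out basis: Efflux inhibition in percent versus controls | Test system: ABCG2 IgMXP3 and barcoded ABCB1 CCRF-Adr cell mix | Quantity: 3 million cells/mL in well | Schedule: 10 min at 25 °C | Control set: Nicardipine as high control, DMSO as low control | Reagent: JC-1 as fluorescent efflux pump substrate | Signal: Flow cytometry of retained JC-1 fluorescence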
ABCB1 block = human ABCB1 inhibition, ABCG2 as counter-screen; P08183; CCRF-Adr cells, JC-1 efflux, flow cytometry; inhibition, % at 6.6 µM; 0.067% of 190,000 active; in the data active = inhibition above about 40%;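 note: 0% = vehicle and 100% = reference inhibitor; higher value means more JC-1 retained so stronger ABCB1 efflux block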
RGS4-Gao HTS = modulates binding between human RGS4 and Galphao. shares compounds with RGS16-Gao. multiplexed bead flow cytometry, RGS–Galpha-o binding. RGS4–Galpha-o binding response, % at 10 µM. 99% of 1,600 active;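 note: fluorescently labeled Galpha-o bound to GDP with aluminium fluoride binding biotinylated RGS beads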
Biotin-avidin = interferes with biotinylated probe binding to avidin beads; 1,700 tested, under 10 active; streptavidin beads, fluorescein-biotin binding, flow cytometry; shares compounds with RGS16-Gao; inhibition, % at 10 µM; AID 1783;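 active = inhibition above 50%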;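 note: median green fluorescence of gated singlet beads compared with DMSO control wells; 0% = DMSO wells and 100% = complete loss of bead fluorescence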
RGS8-Gao single = RGS8-Galphao interaction regulation, single point confirmation; binding response (% of control), % at 10 µM; bead-based flow cytometry RGS8-Galphao binding, fluorescence; actives lie on both sides; AID 1836; shares compounds with RGS16-Gao; 3% of 1,700 active; in the data active = binding response below about 72% or above about 130%; inactive = in between;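 note: Galphao activated as GDP AlF4 complex before binding bead RGS8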
RGS7-Gao confirm = confirmation of regulators of human RGS7-Galphao interaction. shares compounds with RGS16-Gao. 7.8% of 1,700 active. bead-based flow cytometry RGS7-Galphao binding; actives lie on both sides. response (percent of control binding), % at 10 µM; in the data active = response below about 75% or above about 130%; inactive = in between;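 note: fluorescent Galphao activated with GDP and aluminum fluoride binding bead-coupled RGS7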
RGS16-Gao single = confirmation of regulators of human RGS16-Galphao interaction. shares compounds with RGS16-Gao. bead-based flow cytometry, RGS16-Galphao binding; actives lie on both sides. response (% of control binding), % at 10 µM. 4% of 1,700 active; in the data active = response below about 74% or above about 130%; inactive = in between;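 note: Galphao activated as the GDP aluminium fluoride complex binding bead-coupled RGS16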
RGS4-Gao confirm = confirmation of regulators of human RGS4-Galphao interaction. binding response (% of control), % at 10 µM. 4% of 1,700 active. AID 1840. RGS4-Galphao binding, multiplexed bead flow cytometry; actives lie on both sides. shares compounds with RGS16-Gao; in the data active = binding response below about 74% or above about 130%; inactive = in between
RGS19-Gao single = RGS19-Galphao interaction regulation, single point confirmation; AID 1841; 5% of 1,700 active; bead-based flow cytometry RGS19-Galphao binding; actives lie on both sides; response (percent of control binding), % at 10 µM; shares compounds with RGS16-Gao; in the data active = response below about 50% or above about 160%; inactive = in between;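 note: 100% = no compound control and 0% = blank background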
Numbers without * were called inactive; [ ] = another dose, or the depositor's remark. Unless noted, the rule behind the calls is not given here.

Results for Nc1ccc(C(=O)Nc2cccc(N)c2)cc1 ?
RGS16-Gao: 103.7; RGS4-Gao reg: 109.1; RGS8-Gao reg: 105.8; RGS7-Gao: inconclusive

What do the screens show for `CCN(CC)C(=O)C(=O)c1cccn1-c1c(Cl)cccc1C#N`?
RGS16-Gao: 113.2; RGS4-Gao reg: 112.3; RGS8-Gao reg: 102.3; RGS7-Gao: 157.8*[activator]; ABCG2 block: -0.3; ABCB1 block: 0.3; RGS4-Gao HTS: 112.3*; Biotin-avidin: 1.2; RGS8-Gao single: 103.9; RGS7-Gao confirm: 106.4; RGS16-Gao single: 103.7; RGS4-Gao confirm: 104.5; RGS19-Gao single: 98.5

How did Cn1cc(CN2CCCC(C(=O)c3nccn3C)C2)c(-c2cccc(Cl)c2)n1 (configuration not stated) do in these assays?
RGS16-Gao: 102.4; RGS4-Gao reg: 104.7; RGS8-Gao reg: 105.2; RGS7-Gao: 110.7; ABCG2 block: 0.9; ABCB1 block: 1.6

What do the screens show for `Cc1nc2c(C)cccc2c2c1CCS2`?
RGS16-Gao: 98.8; RGS4-Gao reg: 103.7; RGS8-Gao reg: 102.5; RGS7-Gao: inconclusive

What do the screens show for `CCOC(=O)c1c(/N=C/C2=C(O)CC(C)(C)CC2=O)sc(C(C)=O)c1C`?
RGS16-Gao: 101.8; RGS4-Gao reg: 99.6; RGS8-Gao reg: 99.5; RGS7-Gao: inconclusive; ABCG2 block: 6.3; ABCB1 block: 0.2

Results for Cc1cc(/C=C2\SC(=S)N(C)C2=O)c(C)n1-c1cccc(O)c1 ?
RGS16-Gao: 98.8; RGS4-Gao reg: 96.2; RGS8-Gao reg: 102.5; RGS7-Gao: inconclusive

What do the screens show for `O=C(NCc1ccc2c(c1)OCO2)c1ccc(CSCc2ccccc2Cl)o1`?
RGS16-Gao: 8.8; RGS4-Gao reg: 54.5; RGS8-Gao reg: 74.6; RGS7-Gao: 48.3*; ABCG2 block: -0.6; ABCB1 block: -0.5; RGS4-Gao HTS: 54.5*; Biotin-avidin: 0.7; RGS8-Gao single: 98.3; RGS7-Gao confirm: 100.9; RGS16-Gao single: 101.4; RGS4-Gao confirm: 102.6; RGS19-Gao single: 106.3

What do the screens show for `CCOC(=O)c1sc(NC(=O)COC(=O)C(CCSC)NC(C)=O)nc1C` (configuration not stated)?
RGS16-Gao: 9.0*; RGS4-Gao reg: 86.1; RGS8-Gao reg: 78.0; RGS7-Gao: 84.5; ABCG2 block: 4.8; ABCB1 block: 0.0; RGS4-Gao HTS: 86.1*; Biotin-avidin: 1.7; RGS8-Gao single: 102.3; RGS7-Gao confirm: 104.2; RGS16-Gao single: 102.5; RGS4-Gao confirm: 104.8; RGS19-Gao single: 116.6

Screens deposited in PubChem by NMMLSC.
